Here are results for five compounds from ChEMBL document CHEMBL1131019, “Minimal-size, constrained corticotropin-releasing factor agonists with i-(i+3) Glu-Lys and Lys-Glu bridges” (1998).

For this assay, the species on record is Rattus norvegicus. In words: In vitro for agonist activity by measuring release of ACTH by rat pituitary cells in culture relative to human Corticotropin-Releasing factor (CRF). It is filed as functional, Pituitary gland cell. An outline of the steps:
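Male Sprague–Dawley rat anterior pituitary cells, collagenase-dissociated, plated at 0.16 × 10⁶ cells/well in 2% FBS medium. After 3 days, washed into 0.1% BSA medium, preincubated 1 h, washed again, then exposed to peptide for 3 h. Medium ACTH measured by radioimmunoassay.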

On to `CCCC[C@H](NC(=O)[C@H](CCC(=O)O)NC(=O)[C@H](CC(C)C)NC(=O)[C@H](CCCC)NC(=O)[C@H](CCC(=O)O)NC(=O)[C@H](CCCN=C(N)N)NC(=O)[C@H](CC(C)C)NC(=O)[C@H](CC(C)C)NC(=O)[C@H](Cc1c[nH]cn1)NC(=O)[C@@H](Cc1ccccc1)NC(=O)[C@@H](NC(=O)[C@H](CC(C)C)NC(=O)[C@H](CC(=O)O)NC(=O)[C@H](CC(C)C)NC(=O)[C@H](CO)NC(=O)[C@@H](NC(=O)[C@@H]1CCCN1C(=O)[C@@H]1CCCN1C(C)=O)[C@@H](C)CC)[C@@H](C)O)C(=O)N[C@@H](C)C(=O)N[C@@H](CCCCN)C(=O)N[C@@H](C)C(=O)N[C@@H](CCC(=O)O)C(=O)N[C@@H](CCC(N)=O)C(=O)N[C@@H](CCC(=O)O)C(=O)N[C@@H](C)C(=O)N[C@@H](CCC(=O)O)C(=O)N[C@@H](CCC(N)=O)C(=O)N[C@@H](C)C(=O)N[C@@H](C)C(=O)N[C@@H](CC(C)C)C(=O)N[C@@H](CC(N)=O)C(=O)N[C@@H](CCCN=C(N)N)C(=O)N[C@@H](CC(C)C)C(=O)N[C@@H](CC(C)C)C(=O)N[C@@H](CC(C)C)C(=O)N[C@@H](CCC(=O)O)C(=O)N[C@@H](CCC(=O)O)C(=O)N[C@@H](C)C(N)=O`, for which the Potency worked out at 1.3.

Compound `CCCC[C@H](NC(=O)[C@H](CCC(=O)O)NC(=O)[C@H](CC(C)C)NC(=O)[C@H](CCCC)NC(=O)[C@H](CCC(=O)O)NC(=O)[C@H](CCCN=C(N)N)NC(=O)[C@H](CC(C)C)NC(=O)[C@H](CC(C)C)NC(=O)[C@H](Cc1c[nH]cn1)NC(=O)[C@@H](Cc1ccccc1)NC(=O)[C@@H](NC(=O)[C@H](CC(C)C)NC(=O)[C@H](CC(=O)O)NC(=O)[C@H](CC(C)C)NC(=O)[C@H](CO)NC(=O)[C@@H](NC(=O)[C@@H]1CCCN1C(=O)[C@@H]1CCCN1C(C)=O)[C@@H](C)CC)[C@@H](C)O)C(=O)N[C@@H](C)C(=O)N[C@@H](CCCCN)C(=O)N[C@@H](C)C(=O)N[C@@H](CCC(=O)O)C(=O)N[C@@H](CCC(N)=O)C(=O)N[C@@H](CCC(=O)O)C(=O)N[C@@H](C)C(=O)N[C@@H](CCC(=O)O)C(=O)N1C(=O)[C@H](C)NC(=O)[C@H](C)NC(=O)[C@@H](N)CCC(=O)NCCCC[C@H]1C(=O)N[C@@H](CC(N)=O)C(=O)N[C@@H](CCCN=C(N)N)C(=O)N[C@@H](CC(C)C)C(=O)N[C@@H](CC(C)C)C(=O)N[C@@H](CC(C)C)C(=O)N[C@@H](CCC(=O)O)C(=O)N[C@@H](CCC(=O)O)C(=O)N[C@@H](C)C(N)=O` had a Potency of 7.5. Compound `CC[C@H](C)[C@H](NC(=O)[C@H](CO)NC(=O)[C@H](CC(C)C)NC(=O)[C@H](CO)NC(=O)[C@@H]1CCCN1C(C)=O)C(=O)N[C@@H](CC(=O)O)C(=O)N[C@@H](CC(C)C)C(=O)N[C@H](C(=O)N[C@H](Cc1ccccc1)C(=O)N[C@@H](Cc1c[nH]cn1)C(=O)N[C@@H](CC(C)C)C(=O)N[C@@H](CC(C)C)C(=O)N[C@@H](CCCN=C(N)N)C(=O)N[C@H](C(=O)N[C@@H](CC(C)C)C(=O)N[C@@H](CC(C)C)C(=O)N[C@@H](CCC(=O)O)C(=O)N[C@@H](CC(C)C)C(=O)N[C@@H](C)C(=O)N[C@@H](CCCN=C(N)N)C(=O)N[C@H](C(=O)N[C@@H](CCC(N)=O)C(=O)N[C@@H](CO)C(=O)N[C@@H](CCC(N)=O)C(=O)N[C@@H](CCCN=C(N)N)C(=O)N[C@@H](CCC(=O)O)C(=O)N1C(=O)[C@H](CCC(=O)O)NC(=O)[C@H](C)NC(=O)[C@@H](N)CCC(=O)NCCCC[C@H]1C(=O)N[C@@H](CC(N)=O)C(=O)N[C@@H](CCCN=C(N)N)C(=O)N[C@H](C(=O)N[C@H](C(=O)N[C@@H](Cc1ccccc1)C(=O)N[C@@H](CC(=O)O)C(=O)N[C@@H](CO)C(=O)N[C@H](C(N)=O)C(C)C)[C@@H](C)CC)[C@@H](C)CC)[C@@H](C)O)[C@@H](C)O)[C@@H](C)O` returned a Potency of 3.8. As for `CCCC[C@H](NC(=O)[C@H](CCC(=O)O)NC(=O)[C@@H](NC(=O)[C@H](CCCC)NC(=O)[C@H](CC(N)=O)NC(=O)[C@H](CCCN=C(N)N)NC(=O)[C@H](CC(C)C)NC(=O)[C@H](CC(C)C)NC(=O)[C@H](Cc1c[nH]cn1)NC(=O)[C@@H](Cc1ccccc1)NC(=O)[C@@H](NC(=O)[C@H](CC(C)C)NC(=O)[C@H](CC(=O)O)NC(=O)[C@@H](NC(=O)[C@H](CO)NC(=O)[C@@H](NC(=O)[C@@H]1CCCN1C(=O)[C@@H]1CCCN1C(=O)[C@H](CC(=O)O)NC(=O)[C@H](CC(=O)O)NC(=O)[C@@H](N)CC(N)=O)[C@@H](C)CC)[C@@H](C)CC)[C@@H](C)O)[C@@H](C)CC)C(=O)N[C@@H](C)C(=O)N[C@@H](CCCN=C(N)N)C(=O)N[C@H](C(=O)N[C@@H](CCC(=O)O)C(=O)N[C@@H](CC(N)=O)C(=O)N[C@@H](CCC(=O)OC)C(=O)N[C@@H](CCCN=C(N)N)C(=O)N[C@@H](CCC(=O)O)C(=O)N[C@@H](CCC(=O)O)C(=O)N[C@@H](C)C(=O)NCC(=O)N[C@@H](CCCCN)C(=O)N[C@@H](CC(N)=O)C(=O)N[C@@H](CCCN=C(N)N)C(=O)N[C@@H](CCCCN)C(=O)N[C@@H](Cc1ccc(O)cc1)C(=O)N[C@@H](CC(C)C)C(=O)N[C@@H](CC(=O)O)C(=O)N[C@@H](CCC(=O)O)C(=O)N[C@H](C(N)=O)C(C)C)[C@@H](C)CC`, the figure is 1.1; as for `CCCC[C@H](NC(=O)[C@H](CCC(=O)O)NC(=O)[C@@H](NC(=O)[C@H](CCCC)NC(=O)[C@H](CC(N)=O)NC(=O)[C@H](CCCN=C(N)N)NC(=O)[C@H](CC(C)C)NC(=O)[C@H](CC(C)C)NC(=O)[C@H](Cc1c[nH]cn1)NC(=O)[C@@H](Cc1ccccc1)NC(=O)[C@@H](NC(=O)[C@H](CC(C)C)NC(=O)[C@H](CC(=O)O)NC(=O)[C@@H](NC(=O)[C@H](CO)NC(=O)[C@@H](NC(=O)[C@@H]1CCCN1C(=O)[C@@H]1CCCN1C(=O)[C@H](CC(=O)O)NC(=O)[C@H](CC(=O)O)NC(=O)[C@@H](N)CC(N)=O)[C@@H](C)CC)[C@@H](C)CC)[C@@H](C)O)[C@@H](C)CC)C(=O)N[C@@H](C)C(=O)N[C@@H](CCCN=C(N)N)C(=O)N[C@H](C(=O)N[C@@H](CCC(=O)O)C(=O)N[C@@H](CC(N)=O)C(=O)N[C@@H](CCC(=O)OC)C(=O)N[C@@H](CCCN=C(N)N)C(=O)N[C@@H](CCC(=O)O)C(=O)N1C(=O)CNC(=O)[C@H](C)NC(=O)[C@@H](N)CCC(=O)NCCCC[C@H]1C(=O)N[C@@H](CC(N)=O)C(=O)N[C@@H](CCCN=C(N)N)C(=O)N[C@@H](CCCCN)C(=O)N[C@@H](Cc1ccc(O)cc1)C(=O)N[C@@H](CC(C)C)C(=O)N[C@@H](CC(=O)O)C(=O)N[C@@H](CCC(=O)O)C(=O)N[C@H](C(N)=O)C(C)C)[C@@H](C)CC`, 2.9.
